Measured values from different studies.
Each line is one published result; the experiments were not run side by side.
Target: Mitogen-activated protein kinase 3 (MAPK3, Homo sapiens, UniProt P27361)

SMILES | observed | technique | tested at | remaining binding [%]
O=C(NCCCN1CCOCC1)c1ccc(Nc2nccc(-c3cc4ccccc4s3)n2)cc1 | binding | competition with immobilised ligand | 1 µM | 100
CC1CCCN1c1nccc(-c2cnn3ncccc23)n1 (stereo not shown) | binding |  | 1 µM | 86
CC(C)(C)c1ccc(-c2nc(CBr)nn2-c2cccc(O)c2)cc1 | cell-free assay | competition with immobilised ligand | 10 µM | 91
O=C(O)[C@@H]1[C@@H](Cn2nnc3ccccc3c2=O)CC[C@H]1C(=O)c1ccc(OCCC2CCOCC2)cc1 | cell-free assay | competition with immobilised ligand | 1 µM | 100
O=C(c1ccc(Nc2ncc(Cl)c(-c3cc4ccccc4s3)n2)cc1)N1CCC(N2CCCC2)CC1 | binding | competition with immobilised ligand | 1 µM | 97
C[C@@H]1CN(c2ccc3ncc(-c4ccc5[nH]nc(C6CC6)c5c4)n3n2)C[C@H](C)O1 | binding | competition with immobilised ligand | 50 nM | 100
N[C@@H]1CCN(c2nccc(-c3cnn4ncccc34)n2)C1 | binding |  | 1 µM | 91
COc1cnc(Nc2cccc(S(N)(=O)=O)c2)nc1N1CCN(c2ccccc2)CC1 | binding | competition with immobilised ligand | 1 µM | 100
CN(c1nccc(-c2cnn3ncccc23)n1)C1CC1 | binding |  | 1 µM | 89
c1ccc(N2CCN(Cc3nc4ccccc4[nH]3)CC2)nc1 | binding | competition with immobilised ligand | 1 µM | 100
C=CC(=O)N1CCC(C(=O)NCC(=O)N2CCN(c3nc(-c4cnc(N)nc4C(F)F)nc(N4CCOCC4)n3)CC2)CC1 | binding | competition with immobilised ligand | 1 µM | 100
c1cnn2ncc(-c3ccnc(N4CCC45COC5)n3)c2c1 | binding |  | 1 µM | 94
Cc1cnc(Nc2ccc(C(=O)N3CCC(N4CCCC4)CC3)cc2)nc1-c1cc2ccccc2s1 | binding | competition with immobilised ligand | 1 µM | 100
c1cncc(-c2cccc(Nc3nccc(NC4CCCCC4)n3)c2)c1 | binding | competition with immobilised ligand | 10 µM | 100
CNC(=O)[C@@H]1CC[C@@H](n2c(-c3ccc4cnccc4c3)nc3ccc(C(=O)NCc4cccc(C(N)=O)c4)cc32)C1 | binding | competition with immobilised ligand | 1 µM | 100
COCCOc1nc(-c2ccc(Cl)nc2)nc2c1CN(C(=O)c1ncn3ccccc13)CC2 | cell-free assay | competition with immobilised ligand | 0.1 µM | 89
COc1ccnn2ncc(-c3ccnc(N(C)C)n3)c12 | binding |  | 1 µM | 92
C[C@@H]1CN(c2cc(-c3nn(C)c4ccc(OC5(C)CC5)cc34)ncn2)C[C@H](C)O1 | cell-free assay | competition with immobilised ligand | 1 µM | 100
C[C@H]1CCN(c2nccc(-c3cnn4ncccc34)n2)C1 | binding |  | 1 µM | 83
CO[C@@H](C)c1c(Nc2ccc([C@H](N(C)C(=O)C3CCS(=O)(=O)CC3)C(F)(F)F)cc2)cnc2cc(Cl)nn12 | cell-free assay | competition with immobilised ligand | 1 µM | 100
CN(C)c1ncc(F)c(-c2cnn3ncccc23)n1 | binding |  | 1 µM | 91
C[C@@H](c1cccc(C#N)c1)n1cc(Cl)cc(C(N)=O)c1=N | cell-free assay | competition with immobilised ligand | 1 µM | 100
C[C@@H](c1ccc(-n2cnc3c(N)ncnc32)cc1)N1CCc2nn(C)c(Cc3ccccc3)c2C1=O | binding | competition with immobilised ligand | 0.1 µM | 100
Cn1cc(Cl)c2c(Oc3c(F)cc(Nc4cc(Cl)nc(N)n4)cc3F)ccnc21 | cell-free assay | competition with immobilised ligand | 0.1 µM | 98
O=C(NCC1CCOCC1)c1n[nH]cc1NC(=O)c1c(F)cccc1F | binding | competition with immobilised ligand | 1 µM | 100
